Measured values as given in publication PMC12542962 (Science Advances, 2025).
Converted amounts (≈) assume the structure as drawn. Read-outs that look alike come from different tables or passages of the source.

Columns and labels:
CRKP [1] = assay: Resistance development assay, 20 passages; format: cell-based, K. pneumoniae; conditions: Klebsiella pneumoniae
Summary of the method: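 Log-phase CRKP clinical isolate diluted in LB broth containing imipenem, with or without test compound, and cultured at 37°C for serial passaging.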

CRKP [2] = assay: Lethal CRKP pneumonia model, survival; format: in vivo, BALB/c mice; conditions: single dose; TINA 10 mg/kg, imipenem 8 mg/kg, or 10 + 8 mg/kg; n = 10
Summary of the method: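 Female BALB/c mice (n = 10 per group) infected with 5 × 10^7 CFU CRKP. Thirty minutes later they were treated with PBS, test compound 10 mg/kg, imipenem 8 mg/kg, or test compound plus imipenem (10 + 8 mg/kg) as a single or double dose. Survival was followed for 7 days postinfection and cumulative survival calculated.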

CRKP [3] = assay: Time-dependent killing assay; format: cell-based, K. pneumoniae; conditions: TINA 20 μg/ml or imipenem 8 μg/ml alone, 24 hours
CRKP, CRE, and CRAB = assay: Acute pneumonia models, blood indicators, histology and inflammation; format: in vivo, BALB/c mice; conditions: TINA 10 mg/kg or imipenem 8 mg/kg, single dose

## C[C@@H](O)[C@H]1C(=O)N2C(C(=O)O)=C(SCCN=CN)C[C@H]12 [Imipenem, imipenem]
CRKP [1]; read-out: MIC after 20 passages
  MIC: 2050 µg/mL (≈ 6.84 mM)
CRKP [1]; read-out: MIC before passaging
  MIC: 64 µg/mL (≈ 0.214 mM)
CRKP [2]
  survival rate at dpi 7: 30%
CRKP [3]
  change in bacteria counts, monotherapy: increased by two orders of magnitude in bacteria counts
CRKP, CRE, and CRAB
  effect of monotherapy on live bacteria in the lungs: mere effects on eliminating live bacteria in the lungs
